In brackets after ≈: the same amount, converted by molar mass. Activity calls are given as the source filed them. The rule behind the calls is not given here.
Experiments:
Assay type in all cases: functional
Pseudomonas aeruginosa [1] = assay: Antimicrobial activity against Pseudomonas aeruginosa MTCC 3541 after 24 hrs by agar dilution assay; settings: MTCC 3541, 24 h
How it was run: (§1)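 Agar dilution MIC following NCCLS. Cultures streaked on soyabean casein digest agar overnight at 37 °C, suspended to 0.5 McFarland, then diluted 10-fold (1.2 × 10⁷ CFU/ml). DMSO stocks diluted and added to molten Mueller-Hinton agar, final concentrations 64 down to 0.12 by twofold steps. Plates surface-inoculated, incubated 35 °C for 24 h. MIC is lowest concentration with no visible growth.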

Staphylococcus aureus [2] = assay: Antimicrobial activity against Staphylococcus aureus MTCC 3160 after 24 hrs by agar dilution assay; settings: MTCC 3160, 24 h; how it was run: as §1
Bacillus pumilus [3] = assay: Antimicrobial activity against Bacillus pumilus MTCC 1456 after 24 hrs by agar dilution assay; settings: MTCC 1456, 24 h; how it was run: as §1
[4] = test system: Salmonella enterica subsp. enterica serovar Typhi str. CT18; assay: Antimicrobial activity against Salmonella typhi MTCC 733 after 24 hrs by agar dilution assay; settings: MTCC 733, 24 h
[5] = test system: Staphylococcus epidermidis; assay: Antimicrobial activity against Staphylococcus epidermidis MTCC 2639 after 24 hrs by agar dilution assay; settings: MTCC 2639, 24 h; how it was run: as §1
Bacillus pumilus [6] = assay: Antimicrobial activity against Bacillus pumilus MTCC 1456 at 1 mg/ml after 24 hrs by agar diffusion assay; settings: for zone of inhibition at 1000 µg/mL: MTCC 1456, 24 h, read-out: DIZ
How it was run: (§2)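 Agar well diffusion. 24-h cultures adjusted to 0.5 McFarland (1.5 × 10⁸ CFU/ml), mixed into molten cooled Mueller-Hinton agar (pH 7.4) and poured. 6 mm wells punched, each loaded with 50 µl of 1 mg/ml DMSO solution. DMSO as negative control, antibiotics as positive controls. Plates incubated 35 °C for 24 h. Mean of three replicates.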

Staphylococcus aureus [7] = assay: Antimicrobial activity against Staphylococcus aureus MTCC 3160 at 1 mg/ml after 24 hrs by agar diffusion assay; settings: MTCC 3160, 24 h, read-out: DIZ; how it was run: as §2
Pseudomonas aeruginosa [8] = assay: Antimicrobial activity against Pseudomonas aeruginosa MTCC 3541 at 1 mg/ml after 24 hrs by agar diffusion assay; settings: for zone of inhibition at 1000 µg/mL: MTCC 3541, 24 h, read-out: DIZ; how it was run: as §2
[9] = test system: Staphylococcus epidermidis; assay: Antimicrobial activity against Staphylococcus epidermidis MTCC 2639 at 1 mg/ml after 24 hrs by agar diffusion assay; settings: for zone of inhibition at 1000 µg/mL: MTCC 2639, 24 h, read-out: DIZ; how it was run: as §2
[10] = test system: Salmonella enterica subsp. enterica serovar Typhi str. CT18; assay: Antimicrobial activity against Salmonella typhi MTCC 733 at 1 mg/ml after 24 hrs by agar diffusion assay; settings: for zone of inhibition at 1000 µg/mL: MTCC 733, 24 h, read-out: DIZ
How it was run: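 Well diffusion in MHA (pH 7.4) seeded with 24-h culture adjusted to 0.5 McFarland (1.5 × 10⁸ CFU/ml). Wells of 6 mm received 50 µl of 1 mg/ml DMSO solution; DMSO served as negative control. Incubated 35 °C, 24 h. Mean of three replicates.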

SMILES	MIC (Pseudomonas aeruginosa [1]) [µg/mL]	MIC (Staphylococcus aureus [2]) [µg/mL]	MIC (Bacillus pumilus [3]) [µg/mL]	MIC [4] [µg/mL]	MIC [5] [µg/mL]	diameter of the inhibition zone (DIZ) (Bacillus pumilus [6])	zone of inhibition at 1000 µg/mL (Staphylococcus aureus [7]) [mm]	zone of inhibition at 1000 µg/mL (Pseudomonas aeruginosa [8]) [mm]	zone of inhibition at 1000 µg/mL [9] [mm]	diameter of the inhibition zone (DIZ) [10]	diameter of the inhibition zone (DIZ) (Pseudomonas aeruginosa [8])	zone of inhibition at 1000 µg/mL (Bacillus pumilus [6]) [mm]	zone of inhibition at 1000 µg/mL [10] [mm]	diameter of the inhibition zone (DIZ) [9]
N[C@@H](C(=O)N[C@@H]1C(=O)N2C(C(=O)O)=C(Cl)CS[C@H]12)c1ccccc1 [CEFACLOR ANHYDROUS]	< 16	2 (≈ 5.44 µM)	8 (≈ 21.8 µM)	8 (≈ 21.8 µM)	2 (≈ 5.44 µM)									
COC1(O)C(=O)c2ccccc2OC1(OC)c1cn(-c2ccccc2)nc1-c1ccc(Cl)cc1 (centres undefined)	32 (≈ 67.1 µM)	8 (≈ 16.8 µM)	> 64	> 64	16 (≈ 33.5 µM)	inactive	20.4	14.7	16.7	inactive				
COC1(O)C(=O)c2ccccc2OC1(OC)c1cn(-c2ccccc2)nc1-c1ccc(C)cc1 (centres undefined)	> 64	32 (≈ 70.1 µM)	> 64	> 64	64 (≈ 140 µM)	inactive	16.1		12.6	inactive	inactive			
COC1(O)C(=O)c2ccccc2OC1(OC)c1cn(-c2ccccc2)nc1-c1ccc(F)cc1 (centres undefined)	8 (≈ 17.4 µM)	4 (≈ 8.69 µM)	64 (≈ 139 µM)	8 (≈ 17.4 µM)	64 (≈ 139 µM)		23	22.2	12.1			10.1	18.2	
COC1(O)C(=O)c2ccccc2OC1(OC)c1cn(-c2ccccc2)nc1-c1ccc(Br)cc1 (centres undefined)	> 64	64 (≈ 123 µM)	> 64	> 64	> 64	inactive	10.3			inactive	inactive			inactive
CO/N=C(\C(=O)N[C@@H]1C(=O)N2C(C(=O)OC(C)OC(C)=O)=C(COC(N)=O)CS[C@H]12)c1ccco1 (some centres undefined) [CEFUROXIME AXETIL]	> 16	8 (≈ 15.7 µM)	> 16	8 (≈ 15.7 µM)	8 (≈ 15.7 µM)									
COC1(O)C(=O)c2ccccc2OC1(OC)c1cn(-c2ccccc2)nc1-c1ccccc1 (centres undefined)	> 64	16 (≈ 36.2 µM)	> 64	> 64	> 64	inactive	18.1			inactive	inactive			inactive
COC1(O)C(=O)c2ccccc2OC1(OC)c1cn(-c2ccccc2)nc1-c1ccc([N+](=O)[O-])cc1 (centres undefined)	16 (≈ 32.8 µM)	2 (≈ 4.1 µM)	32 (≈ 65.6 µM)	8 (≈ 16.4 µM)	8 (≈ 16.4 µM)		26	16.6	18.5			15.8	20.6	
CC(=O)NC[C@H]1CN(c2ccc(N3CCOCC3)c(F)c2)C(=O)O1 [LINEZOLID]	< 16		4 (≈ 11.9 µM)	8 (≈ 23.7 µM)	< 16									
COc1ccc(-c2nn(-c3ccccc3)cc2C2(OC)Oc3ccccc3C(=O)C2(O)OC)cc1 (centres undefined)	> 64	16 (≈ 33.9 µM)	> 64	> 64	> 64	inactive	18			inactive	inactive			inactive

From ChEMBL document CHEMBL1137679, “Synthesis and antibacterial activity of some new 2,3-dimethoxy-3-hydroxy-2-(1-phenyl-3-aryl-4-pyrazolyl)chromanones” (2009)
